Measurements published in ChEMBL document CHEMBL1240517, “Bisbibenzyl derivatives sensitize vincristine-resistant KB/VCR cells to chemotherapeutic agents by retarding P-gp activity” (Bioorg Med Chem, 2010).
pIC50: −log10 of the molar value. Where “and” joins values, the source holds several entries; their conditions need not be identical. Identical values can stand only once. Calls of active or inactive are those of the source. No cut-off for these calls is given here.

What was measured:
KB/VCR (human) = details: 4 to 16 uM
KB/VCR [1] = experiment: Reversal of P-glycoprotein-mediated vincristine-resistance in human KB/VCR cells expressing Pgp assessed as ratio of adriamycin IC50 to adriamycin IC50 in presence of compound at 16 uM after 48 hrs by MTT assay; format: cell-based
How it was run: (§1)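 Cells were exposed for 48 h to VCR or ADR alone, or to VCR or ADR combined with a fixed concentration of modulator. Verapamil (16 µM) served as the reference agent. […] RF = IC50 of drug alone / IC50 with modulator. Means ± SD of three experiments.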

KB [2] = experiment: Potentiation of vincristine-induced cytotoxicity against human KB cells at 16 uM after 48 hrs by MTT assay; format: functional
How it was run: as §1

KB/VCR [3] = experiment: Reversal of P-glycoprotein-mediated vincristine-resistance in human KB/VCR cells expressing Pgp assessed as ratio of vincristine IC50 to vincristine IC50 in presence of compound at 16 uM after 48 hrs by MTT assay; format: cell-based
How it was run: as §1

KB [4] = experiment: Potentiation of adriamycin-induced cytotoxicity against human KB cells at 16 uM after 48 hrs by MTT assay; format: functional
How it was run: as §1

KB [5] = experiment: Cytotoxicity against human KB cells after 48 hrs by MTT assay; format: functional, cell-based
KB/VCR [6] = experiment: Reversal of P-glycoprotein-mediated vincristine-resistance in human KB/VCR cells expressing Pgp assessed as ratio of vincristine IC50 to vincristine IC50 in presence of compound at 4 uM after 48 hrs by MTT assay
[7] = Cytotoxicity against human KB/VCR cells expressing Pgp after 48 hrs by MTT assay; format: functional, cell-based
How it was run: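 KB/VCR cells were kept in 200 ng/mL VCR and moved to drug-free medium for at least one week before use. Cells were exposed to graded compound concentrations for 48 h, with DMSO-treated cells as controls. Viability was read by MTT. IC50 values are means of three experiments.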

KB/VCR [8] = experiment: Reversal of P-glycoprotein-mediated vincristine-resistance in human KB/VCR cells expressing Pgp assessed as ratio of vincristine IC50 to vincristine IC50 in presence of compound at 4 uM after 48 hrs by MTT assay; format: cell-based
How it was run: (§2)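 Cells were exposed for 48 h to VCR or ADR alone, or to VCR or ADR combined with a fixed concentration of modulator. RF = IC50 of drug alone / IC50 with modulator. Means ± SD of three experiments.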

KB/VCR [9] = experiment: Reversal of P-glycoprotein-mediated vincristine-resistance in human KB/VCR cells expressing Pgp assessed as ratio of vincristine IC50 to vincristine IC50 in presence of compound at 8 uM after 48 hrs by MTT assay; format: cell-based
How it was run: as §2

KB [10] = experiment: Potentiation of vincristine-induced cytotoxicity against human KB cells at 4 uM after 48 hrs by MTT assay; format: functional
How it was run: as §1

KB/VCR [11] = experiment: Reversal of P-gp-mediated multidrug-resistance in human KB/VCR cells assessed as increase in intracellular rhodamine-123 accumulation after 1 hr by flow cytometry relative to control; format: cell-based
How it was run: (§3)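 Cells were pretreated with modulator at 4, 8 or 16 µM, or DMSO, for 1 h. Rh123 (5 µM) was then added for a further 1 h at 37 °C in the dark. Cells were washed and resuspended in ice-cold PBS. Rh123 fluorescence was read by flow cytometry using 488 nm excitation and a 530 nm band-pass filter. Means ± SD of three independent experiments, compared with DMSO-treated cells.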

KB/VCR [12] = experiment: Inhibition of P-gp-mediated rhodamine-123 efflux in human KB/VCR cells at 6 uM after 2 hrs by flow cytometry; format: cell-based
How it was run: (§4)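 For efflux, cells were loaded with 5 µM Rh123 together with modulator or verapamil for 60 min at 37 °C. Cells were washed three times in Rh123-free medium and collected at 15, 30, 45, 60, 90 and 120 min after wash-out. They were resuspended in ice-cold PBS, and remaining Rh123 fluorescence was measured by flow cytometry.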

KB/VCR [13] = experiment: Induction of apoptosis in human KB/VCR cells expressing Pgp assessed as up-regulation of Bax expression at 16 uM after 48 hrs by Western blotting; format: functional, cell-based
How it was run: (§5)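 KB/VCR cells were treated for 48 h with modulator (16 µM), VCR (0.2 µM), or both. Cells were lysed in RIPA buffer containing protease and phosphatase inhibitors. Protein was separated by SDS–PAGE and transferred to PVDF. Membranes were blocked in 5% milk/TBST and probed overnight with anti-Bcl-2 or anti-Bax, then an HRP secondary. GAPDH served as loading control, with ECL detection.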

KB [14] = experiment: Potentiation of adriamycin-induced cytotoxicity against human KB cells at 4 uM after 48 hrs by MTT assay; format: functional
How it was run: as §1

KB [15] = experiment: Potentiation of adriamycin-induced cytotoxicity against human KB cells at 8 uM after 48 hrs by MTT assay; format: functional
How it was run: as §1

KB/VCR [16] = experiment: Inhibition of P-gp-mediated rhodamine-123 efflux in human KB/VCR cells at 6 uM after 1 hr by flow cytometry; format: cell-based
How it was run: as §4

KB/VCR [17] = experiment: Reversal of P-glycoprotein-mediated vincristine-resistance in human KB/VCR cells expressing Pgp assessed as ratio of adriamycin IC50 to adriamycin IC50 in presence of compound at 4 uM after 48 hrs by MTT assay; format: cell-based
How it was run: as §1

KB/VCR [18] = experiment: Reversal of P-glycoprotein-mediated vincristine-resistance in human KB/VCR cells expressing Pgp assessed as ratio of adriamycin IC50 to adriamycin IC50 in presence of compound at 8 uM after 48 hrs by MTT assay; format: cell-based
How it was run: as §1

KB [19] = experiment: Potentiation of vincristine-induced cytotoxicity against human KB cells at 8 uM after 48 hrs by MTT assay; format: functional
How it was run: as §1

KB/VCR [20] = experiment: Induction of apoptosis in human KB/VCR cells expressing Pgp assessed as down-regulation of Bcl-2 expression at 16 uM after 48 hrs by Western blotting; format: functional, cell-based
How it was run: as §5

KB/VCR [21] = experiment: Induction of apoptosis in human KB/VCR cells expressing Pgp assessed as morphological changes using DAPI staining at 16 uM after 48 hrs by fluorescence microscopic analysis; format: functional, cell-based
How it was run: (§6)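 KB/VCR cells were treated for 48 h with modulator (16 µM), VCR (0.2 µM), or both. Cells were fixed in 4% paraformaldehyde for 10 min, permeabilized with 0.1% Triton X-100, and stained with DAPI (1:2000) for 10 min. Condensed or fragmented nuclei were scored by fluorescence microscopy.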

KB [22] = experiment: Induction of rhodamine-123 accumulation in human KB cells at […] after 1 hr by flow cytometry; format: functional, cell-based
How it was run: as §3

KB/VCR [23] = experiment: Induction of apoptosis in human KB/VCR cells expressing Pgp assessed as down-regulation of Bcl-2 expression at 0.2 uM after 48 hrs by Western blotting; format: functional, cell-based
How it was run: as §5

KB/VCR [24] = experiment: Induction of apoptosis in human KB/VCR cells expressing Pgp assessed as up-regulation of Bax expression at 0.2 uM after 48 hrs by Western blotting; format: functional, cell-based
How it was run: as §5

KB/VCR [25] = experiment: Induction of apoptosis in human KB/VCR cells expressing Pgp assessed as morphological changes using DAPI staining at 0.2 uM after 48 hrs by fluorescence microscopic analysis; format: functional, cell-based
How it was run: as §6

KB/VCR [26] = experiment: Reversal of P-gp-mediated multidrug-resistance in human KB/VCR cells assessed as increase in intracellular adriamycin accumulation at 8 uM after 1 hr by flow cytometry relative to control; format: cell-based
How it was run: (§7)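 Cells were incubated with ADR at 3 µg/mL, alone or with modulator at 4, 8 or 16 µM, for 1 h at 37 °C. The reaction was stopped in an ice-water bath, and cells were washed twice with ice-cold PBS. Intracellular ADR fluorescence was measured by flow cytometry as mean intensity and expressed relative to DMSO-treated control cells.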

KB/VCR [27] = experiment: Reversal of P-gp-mediated multidrug-resistance in human KB/VCR cells assessed as increase in intracellular adriamycin accumulation at 16 uM after 1 hr by flow cytometry relative to control; format: cell-based
How it was run: as §7

KB/VCR [28] = experiment: Reversal of P-gp-mediated multidrug-resistance in human KB/VCR cells assessed as increase in intracellular adriamycin accumulation at 4 uM after 1 hr by flow cytometry relative to control; format: cell-based
How it was run: as §7

KB [29] = experiment: Induction of adriamycin accumulation in human KB cells at […] after 1 hr by flow cytometry; format: functional, cell-based
How it was run: as §7

Row | Compound | fold change (FC) (KB/VCR [1]) | fold change (FC) (KB [2]) | fold change (FC) (KB/VCR [3]) | fold change (FC) (KB [4]) | pIC50 (KB [5]) | pIC50 ([7]; Homo sapiens, KB/VCR, 48 h) | fold change (FC) (KB/VCR [8]) | fold change (FC) (KB/VCR [9]) | IC50 ([7]; Homo sapiens, KB/VCR, 48 h) [µg/mL] | IC50 (KB [5]) [µg/mL] | other results
1 | COc1ccc(CCN(C)CCCC(C#N)(c2ccc(OC)c(OC)c2)C(C)C)cc1OC (stereo unspecified) | 5.32 | 1.29 | 8.85 | 1.06 |  |  |  |  |  |  | inhibition (KB/VCR (human)): inactive
2 | COc1ccc2cc1Oc1ccc(cc1)/C=C/c1cccc(OC)c1Oc1cccc(c1)CC2 [DIMETHYLETHER DEHYDROMARCHANTIN C] |  |  | 3.1 |  | 4.03 |  |  |  |  |  | fold change (FC) (KB/VCR [6]): 2.47
3 | COc1ccc2cc1Oc1ccc(cc1)CCc1cccc(OC)c1Oc1cccc(c1)CC2 [DIMETHYL ETHER MARCHANTIAN C] | 6.06 | 1.54 | 7.53 | 0.91 | 4.02 | 4.02 | 4.78 | 2.57 and 6.76 |  |  | fold change (FC) (KB [10]): 1.17; Activity (KB/VCR [11]): Dose-dependent effect; inhibition (KB/VCR [12]): inactive; Activity (KB/VCR [13]): inactive; fold change (FC) (KB [14]): 1.02; fold change (FC) (KB [15]): 1.15; inhibition (KB/VCR [16]): Active; fold change (FC) (KB/VCR [17]): 3.96; fold change (FC) (KB/VCR [18]): 4.2; fold change (FC) (KB [19]): 1.33; Activity (KB/VCR [20]): inactive; Activity (KB/VCR [21]): inactive; Activity (KB [22]): inactive
4 | Oc1ccc2cc1Oc1ccc(cc1)/C=C/c1cccc(O)c1Oc1cccc(c1)CC2 [DEHYDROMARCHANTIN C] |  |  | 5.95 |  | 4.08 | 4.06 | 2.16 | 3.51 |  |  | 
5 | CC[C@]1(O)C[C@H]2CN(CCc3c([nH]c4ccccc34)[C@@](C(=O)OC)(c3cc4c(cc3OC)N(C=O)[C@H]3[C@@](O)(C(=O)OC)[C@H](OC(C)=O)[C@]5(CC)C=CCN6CC[C@]43[C@@H]65)C2)C1 [VINCRISTINE] |  |  |  |  | 8.22 | 5.83 |  |  |  |  | pIC50 ([7]; kb/vcr): 5.83; Activity (KB/VCR [23]): inactive; Activity (KB/VCR [24]): inactive; Activity (KB/VCR [25]): inactive
6 | COc1cccc2c1C(=O)c1c(O)c3c(c(O)c1C2=O)C[C@@](O)(C(=O)CO)C[C@@H]3O[C@H]1C[C@H](N)[C@H](O)[C@H](C)O1.Cl [DOXORUBICIN HYDROCHLORIDE] |  |  |  |  |  |  |  |  | 49.7 | 1.66 | fold change (FC) (KB/VCR [26]): 2.8; fold change (FC) (KB/VCR [27]): 5.7; fold change (FC) (KB/VCR [28]): 2.1; Activity (KB [29]): inactive
